Measurements as given in ChEMBL document CHEMBL1136958, “Design and optimization of renin inhibitors: Orally bioavailable alkyl amines” (Bioorg Med Chem Lett, 2009).
Blank lines part the entries; values can stand above or below the compound they belong to. Calls of active or inactive are those of the source. The rule behind the calls is not given here.

Legend:
Renin [1] = molecular target: T1, Renin (Homo sapiens, UniProt P00797); test: Inhibition of human recombinant renin
T1 sequence (P00797 whole entry): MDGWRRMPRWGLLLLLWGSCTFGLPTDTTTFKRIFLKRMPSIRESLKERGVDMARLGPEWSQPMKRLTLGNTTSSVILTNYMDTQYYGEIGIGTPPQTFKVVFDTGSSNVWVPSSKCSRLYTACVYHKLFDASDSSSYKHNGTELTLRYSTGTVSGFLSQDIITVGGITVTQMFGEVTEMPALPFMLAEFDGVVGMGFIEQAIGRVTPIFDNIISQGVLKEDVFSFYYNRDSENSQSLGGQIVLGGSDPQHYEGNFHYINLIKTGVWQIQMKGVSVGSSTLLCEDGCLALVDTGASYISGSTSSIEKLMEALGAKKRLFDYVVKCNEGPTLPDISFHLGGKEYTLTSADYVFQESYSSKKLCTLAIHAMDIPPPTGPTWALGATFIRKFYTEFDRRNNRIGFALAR

Renin [2] = molecular target: T1, Renin; test: Inhibition of human recombinant renin in presence of human plasma by competitive radioimmunoassay; format: cell-free
[3] = Clearance in rat at 2 mg/kg, iv; format: ADME, organism-based; design: dose 2 mg/kg, route intravenous; conditions: in vivo
How it was run: (§1)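 Rats dosed with the fumarate salt at 10 mg/kg by oral route and 2 mg/kg intravenously. Plasma concentrations measured over time, and PK parameters derived from them.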

[4] = AUC (0 to t) in rat at 10 mg/kg, po and 2 mg/kg, iv; format: ADME, organism-based; conditions: plasma; how it was run: as §1
[5] = Volume of distribution at steady state in rat at 10 mg/kg, po and 2 mg/kg, iv; format: ADME, organism-based; conditions: in vivo, read-out: Vdss
[6] = Cmax in rat at 10 mg/kg, po and 2 mg/kg, iv; format: ADME, organism-based; conditions: in vivo; how it was run: as §1
[7] = Oral bioavailability in rat at 10 mg/kg; format: ADME, organism-based; conditions: in vivo; how it was run: as §1
[8] = Tmax in rat at 10 mg/kg, po and 2 mg/kg, iv; format: ADME, organism-based; conditions: in vivo; how it was run: as §1
[9] = Half life in rat at 10 mg/kg, po and 2 mg/kg, iv; format: ADME, organism-based; conditions: in vivo; how it was run: as §1
[10] = AUC (infinity) in rat at 10 mg/kg, po and 2 mg/kg, iv; format: ADME, organism-based; conditions: plasma; how it was run: as §1
Macaca fascicularis [11] = species on record: Macaca fascicularis; test: Terminal half life in cynomolgus monkey; conditions: in vivo, read-out: beta t1/2 (converted)
[12] = Solubility in water; format: physicochemical
[13] = Terminal half life in dog; format: ADME, organism-based, Canis lupus familiaris; conditions: in vivo, read-out: beta t1/2 (converted)
[14] = Oral bioavailability in dog; format: ADME, organism-based, Canis lupus familiaris; conditions: in vivo
Macaca fascicularis [15] = test: Oral bioavailability in cynomolgus monkey; conditions: in vivo
[16] = molecular target: Voltage-gated inwardly rectifying potassium channel KCNH2 (Homo sapiens, UniProt Q12809); test: Inhibition of human ERG by patch clamp assay
Sequence of Voltage-gated inwardly rectifying potassium channel KCNH2 (Q12809 whole entry): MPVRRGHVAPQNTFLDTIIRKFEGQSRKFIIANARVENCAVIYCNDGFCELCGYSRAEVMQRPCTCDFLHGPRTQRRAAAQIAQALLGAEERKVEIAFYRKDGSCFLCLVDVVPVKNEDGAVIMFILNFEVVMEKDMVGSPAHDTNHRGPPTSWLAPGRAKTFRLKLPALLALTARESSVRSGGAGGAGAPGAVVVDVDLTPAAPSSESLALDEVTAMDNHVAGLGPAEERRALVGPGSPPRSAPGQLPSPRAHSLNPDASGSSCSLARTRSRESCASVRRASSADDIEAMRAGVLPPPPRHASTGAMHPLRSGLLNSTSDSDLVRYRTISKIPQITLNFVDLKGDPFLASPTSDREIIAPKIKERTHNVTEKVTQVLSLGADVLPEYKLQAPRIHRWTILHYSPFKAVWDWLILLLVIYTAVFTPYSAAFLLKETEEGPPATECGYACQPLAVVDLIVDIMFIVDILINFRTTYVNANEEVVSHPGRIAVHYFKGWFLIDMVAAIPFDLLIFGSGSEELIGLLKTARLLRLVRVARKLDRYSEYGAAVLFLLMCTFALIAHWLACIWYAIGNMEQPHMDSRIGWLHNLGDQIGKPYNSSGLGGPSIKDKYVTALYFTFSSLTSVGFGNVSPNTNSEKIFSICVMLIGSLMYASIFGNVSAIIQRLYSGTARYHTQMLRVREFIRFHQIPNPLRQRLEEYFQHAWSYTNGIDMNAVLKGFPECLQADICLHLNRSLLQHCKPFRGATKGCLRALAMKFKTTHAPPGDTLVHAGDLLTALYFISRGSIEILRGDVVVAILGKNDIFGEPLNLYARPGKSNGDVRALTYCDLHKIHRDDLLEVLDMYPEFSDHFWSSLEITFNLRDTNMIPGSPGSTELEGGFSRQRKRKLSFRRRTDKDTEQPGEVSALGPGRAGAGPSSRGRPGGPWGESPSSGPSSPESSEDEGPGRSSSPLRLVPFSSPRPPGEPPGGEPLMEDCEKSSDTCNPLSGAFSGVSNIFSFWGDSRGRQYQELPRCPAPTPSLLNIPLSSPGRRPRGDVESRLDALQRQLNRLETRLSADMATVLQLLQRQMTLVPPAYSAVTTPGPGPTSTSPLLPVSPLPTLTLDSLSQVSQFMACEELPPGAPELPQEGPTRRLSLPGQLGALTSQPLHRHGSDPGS

Rattus norvegicus = test: Antihypertensive activity in double transgenic rat model assessed as reduction in blood pressure at 60 mg/kg, po administered on day 2 and day 3 after vehicle treatment on day 1; format: functional, organism-based; design: dose 60 mg/kg
How it was run: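 Telemetered double transgenic rats carrying human angiotensinogen and human renin genes (n = 4). Vehicle given on day 1 with blood pressure monitored over 24 h. Oral gavage at 60 mg/kg at t = 24 h and 48 h, with blood pressure followed continuously by telemetry.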

IC50 (Renin [1]): 58 nM
Structure (SMILES): CNC[C@H](CC1CCCCC1)NC(=O)N1CCC[C@@H]([C@@H](OCCCOC)c2cccc(F)c2)C1

IC50 (Renin [1]): 55 nM
Structure (SMILES): CCOCCCO[C@@H](c1ccccc1)[C@@H]1CCCN(C(=O)N[C@H](CN)CC2CCCCC2)C1

IC50 (Renin [1]): 0.13 nM
IC50 (Renin [2]): 12 nM
Structure (SMILES): CNC[C@H](CC1CCCCC1)NC(=O)N1CCC[C@@H]([C@@](O)(CCCCOC)c2cccc(Br)c2)C1

clearance [3]: 79 mL/min/kg
AUC(0-t) [4]: 745 ng·h/mL
Vd [5]: 55 L/kg
Cmax [6]: 135 ng/mL
bioavailability [7]: 48.3%
Tmax [8]: 3 h
half-life [9]: 8.7 h
AUC(0-inf) [10]: 833 ng·h/mL
Structure (SMILES): CCOCCCC[C@@](O)(c1ccccc1)[C@@H]1CCCN(C(=O)N[C@H](CNC)CC2CCCCC2)C1.O=C(O)/C=C/C(=O)O

clearance [3]: 33 mL/min/kg
half-life (Macaca fascicularis [11]): 16 h
Cmax [6]: 73 ng/mL
bioavailability [7]: 12.9%
Tmax [8]: 3.3 h
solubility [12]: > 1000 µg/mL
AUC(0-inf) [10]: 530 ng·h/mL
half-life [13]: 16 h
bioavailability [14]: 38%
bioavailability (Macaca fascicularis [15]): 17%
Structure (SMILES): CNC[C@H](CC1CCCCC1)NC(=O)N1CCC[C@@H]([C@@](O)(CCCCOC)c2cccc(Cl)c2)C1.O=C(O)/C=C/C(=O)O
IC50 [16]: > 30000 nM

IC50 (Renin [1]): 7 nM
IC50 (Renin [2]): 389 nM
Structure (SMILES): CNC[C@H](CC1CCCCC1)NC(=O)N1CCC[C@@H]([C@@](O)(CCCCOC)c2cccc(C(F)(F)F)c2)C1

IC50 (Renin [1]): 46 nM
IC50 (Renin [2]): 1400 nM
Structure (SMILES): COCCCC[C@@](O)(c1cccc(Cl)c1)[C@@H]1CCCN(C(=O)N[C@H](CNCC(F)(F)F)CC2CCCCC2)C1

IC50 (Renin [1]): 2.5 nM
IC50 (Renin [2]): 67 nM
Structure (SMILES): CNC[C@H](CC1CCCCC1)NC(=O)N1CCC[C@@H]([C@@](O)(CCCCOC)c2cccc(C)c2)C1

IC50 (Renin [1]): 11 nM
IC50 (Renin [2]): 84 nM
Structure (SMILES): CCOCCCO[C@@H](c1cccc(F)c1)[C@@H]1CCCN(C(=O)N[C@H](CNC)CC2CCCCC2)C1

clearance [3]: 46 mL/min/kg
AUC(0-t) [4]: 221 ng·h/mL
Vd [5]: 56 L/kg
Cmax [6]: 28 ng/mL
bioavailability [7]: 7.5%
Tmax [8]: 2.3 h
half-life [9]: 5.1 h
AUC(0-inf) [10]: 192 ng·h/mL
Structure (SMILES): COCCCC[C@@](O)(c1ccccc1)[C@@H]1CCCN(C(=O)N[C@H](CN)CC2CCCCC2)C1.O=C(O)/C=C/C(=O)O

IC50 (Renin [1]): 6 nM
IC50 (Renin [2]): 154 nM
Structure (SMILES): CCNC[C@H](CC1CCCCC1)NC(=O)N1CCC[C@@H]([C@@](O)(CCCCOC)c2cccc(Cl)c2)C1

Structure (SMILES): CNC[C@H](CC1CCCCC1)NC(=O)N1CCC[C@@H]([C@@](O)(CCCCOC)c2cccc(Cl)c2)C1
Activity (Rattus norvegicus): Active

IC50 (Renin [1]): 21 nM
IC50 (Renin [2]): 315 nM
Structure (SMILES): CNC[C@H](CC1CCCCC1)NC(=O)N1CCC[C@@H]([C@@](O)(CCCCO)c2cccc(Cl)c2)C1

IC50 (Renin [1]): 0.1 nM
IC50 (Renin [2]): 27 nM
Structure (SMILES): CNC[C@H](CC1CCCCC1)NC(=O)N1CCC[C@@H]([C@@](O)(CCCCOC)c2cccc(Cl)c2F)C1

IC50 (Renin [1]): 125 nM
Structure (SMILES): CCOCCCO[C@@H](c1cccc(Cl)c1Cl)[C@@H]1CCCN(C(=O)N[C@H](CNC)CC2CCCCC2)C1

IC50 (Renin [1]): 4 nM
Structure (SMILES): CCOCCCO[C@@H](c1cccc(Cl)c1)[C@@H]1CCCN(C(=O)N[C@H](CNC)CC2CCCCC2)C1

IC50 (Renin [1]): 0.9 nM
IC50 (Renin [2]): 28 nM
Structure (SMILES): CNC[C@H](CC1CCCCC1)NC(=O)N1CCC[C@@H]([C@@](O)(CCCCOC)c2cc(F)cc(Cl)c2)C1

IC50 (Renin [1]): 4 nM
IC50 (Renin [2]): 61 nM
Structure (SMILES): CNC[C@H](CC1CCCCC1)NC(=O)N1CCC[C@@H]([C@@](O)(CCCCOC)c2ccccc2F)C1

IC50 (Renin [1]): 7 nM
IC50 (Renin [2]): 64 nM
Structure (SMILES): CNC[C@H](CC1CCCCC1)NC(=O)N1CCC[C@@H]([C@@](O)(CCCCOC)c2ccccc2)C1

IC50 (Renin [1]): 37 nM
IC50 (Renin [2]): 86 nM
Structure (SMILES): CNC[C@H](CC1CCCCC1)NC(=O)N1CCC[C@@H]([C@@](O)(CCCCOC)c2cccc(C#N)c2)C1

clearance [3]: 59 mL/min/kg
Vd [5]: 22 L/kg
Cmax [6]: 91 ng/mL
bioavailability [7]: 35.8%
Tmax [8]: 3 h
AUC(0-inf) [10]: 882 ng·h/mL
Structure (SMILES): CCOCCCO[C@@H](c1ccccc1)[C@@H]1CCCN(C(=O)N[C@H](CNC)CC2CCCCC2)C1.O=C(O)/C=C/C(=O)O
